Measured values: ChEMBL document CHEMBL2390869, “Evolution of novel tricyclic CRTh2 receptor antagonists from a (E)-2-cyano-3-(1H-indol-3-yl)acrylamide scaffold” (Bioorg Med Chem Lett, 2013)
≈ marks a conversion by molar mass, not a printed value.

Assays:
[1] = Oral bioavailability in Wistar rat at 10 mg/kg; assay type: ADME, organism-based; conditions: in vivo
In short: (§1)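 Single doses given to three male Wistar rats per route: 10 mg/kg orally and 1 mg/kg intravenously, as a solution in 20% propyleneglycol/80% buffer. Plasma PK parameters were derived. CL, terminal T1/2 and Vss come from the intravenous arm. AUC0–last comes from the oral arm.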

[2] = Volume of distribution at steady state in Wistar rat at 10 mg/kg, po and 1 mg/kg, iv; assay type: ADME, organism-based; conditions: in vivo, read-out: Vdss; in short: as §1
[3] = Terminal half life in Wistar rat at 10 mg/kg, po and 1 mg/kg, iv; assay type: ADME, organism-based; conditions: in vivo, read-out: beta t1/2 (converted); in short: as §1
[4] = Clearance in Wistar rat at 10 mg/kg, po and 1 mg/kg, iv; assay type: ADME, organism-based; conditions: in vivo; in short: as §1
[5] = Cmax in Wistar rat at 10 mg/kg, po and 1 mg/kg, iv; assay type: ADME, organism-based; conditions: in vivo; in short: as §1
[6] = AUC (0 to last) in Wistar rat at 10 mg/kg, po; assay type: ADME, organism-based; parameters: time 0 - last, dose 10 mg/kg, route oral; conditions: plasma; in short: as §1
[7] = Stability in simulated intestinal fluid after 4 hrs by LC/MS analysis; assay type: physicochemical; conditions: read-out: Stability
In short: (§2)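 Compound incubated in simulated gastric fluid for 1 h or simulated intestinal fluid for 4 h. Unchanged parent recovered and measured by LC–MS, expressed as % parent.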

[8] = Stability in simulated gastric fluid after 1hr by LC/MS analysis; assay type: physicochemical; conditions: read-out: Stability; in short: as §2
[9] = Solubility of the compound in buffer at pH 4; assay type: physicochemical
In short: (§3)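 Solubility measured in buffered aqueous solution at pH 4 and pH 7, and in water, where the final pH of the aqueous solution was 4.6.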

[10] = Solubility of the compound in buffer at pH 7; assay type: physicochemical; in short: as §3
[11] = Aqueous solubility of the compound in water at pH 4.6; assay type: physicochemical; in short: as §3
[12] = Lipophilicity, log D of the compound at pH 7.4; assay type: physicochemical; conditions: buffer
[13] = Intrinsic clearance in rat hepatocytes measured per 10^6 cells; assay type: ADME, cell-based, Hepatocyte; conditions: read-out: CLH
In short: (§4)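 Intrinsic clearance determined in human and rat liver microsomes (per mg protein) and in rat hepatocytes (per 10⁶ cells).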

[14] = Intrinsic clearance in rat liver microsomes assessed per mg of protein; assay type: ADME, Microsome; conditions: read-out: CLH; in short: as §4
[15] = Metabolic stability in human plasma assessed as compound remaining after 4 hrs; assay type: ADME, cell-free; conditions: read-out: Stability
In short: (§5)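 Compound incubated in rat and human plasma for up to 4 h. Unchanged parent quantified by LC–MS, reported as % parent remaining at 4 h plus elimination half-life.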

[16] = Intrinsic clearance in human liver microsomes assessed per mg of protein; assay type: ADME, Microsome; conditions: read-out: CLH; in short: as §4
[17] = Half life in rat plasma; assay type: ADME, cell-free; in short: as §5
[18] = Half life in human plasma; assay type: ADME, cell-free; in short: as §5
[19] = Metabolic stability in rat plasma assessed as compound remaining after 4 hrs; assay type: ADME, cell-free; conditions: read-out: Stability; in short: as §5
[20] = target: Cytochrome P450 2D6 (Homo sapiens, UniProt P10635); assay: Inhibition of CYP2D6 (unknown origin); assay type: ADME
Sequence of Cytochrome P450 2D6 (P10635 whole entry): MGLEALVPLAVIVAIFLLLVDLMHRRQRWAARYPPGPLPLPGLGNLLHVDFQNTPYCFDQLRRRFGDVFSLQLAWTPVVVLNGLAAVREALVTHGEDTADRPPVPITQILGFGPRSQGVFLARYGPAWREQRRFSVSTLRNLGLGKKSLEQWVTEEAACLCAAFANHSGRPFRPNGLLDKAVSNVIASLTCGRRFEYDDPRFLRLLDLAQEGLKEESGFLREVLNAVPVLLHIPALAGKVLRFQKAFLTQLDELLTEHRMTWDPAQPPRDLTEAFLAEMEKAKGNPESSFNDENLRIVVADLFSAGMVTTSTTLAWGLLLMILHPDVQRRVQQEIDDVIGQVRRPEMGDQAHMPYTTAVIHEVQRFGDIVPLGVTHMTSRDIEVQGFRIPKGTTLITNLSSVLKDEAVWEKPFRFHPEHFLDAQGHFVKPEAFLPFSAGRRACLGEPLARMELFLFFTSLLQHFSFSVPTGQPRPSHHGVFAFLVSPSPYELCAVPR

[21] = target: Cytochrome P450 3A4 (Homo sapiens, UniProt P08684); assay: Inhibition of CYP3A4 (unknown origin); assay type: ADME
Sequence of Cytochrome P450 3A4 (P08684 whole entry): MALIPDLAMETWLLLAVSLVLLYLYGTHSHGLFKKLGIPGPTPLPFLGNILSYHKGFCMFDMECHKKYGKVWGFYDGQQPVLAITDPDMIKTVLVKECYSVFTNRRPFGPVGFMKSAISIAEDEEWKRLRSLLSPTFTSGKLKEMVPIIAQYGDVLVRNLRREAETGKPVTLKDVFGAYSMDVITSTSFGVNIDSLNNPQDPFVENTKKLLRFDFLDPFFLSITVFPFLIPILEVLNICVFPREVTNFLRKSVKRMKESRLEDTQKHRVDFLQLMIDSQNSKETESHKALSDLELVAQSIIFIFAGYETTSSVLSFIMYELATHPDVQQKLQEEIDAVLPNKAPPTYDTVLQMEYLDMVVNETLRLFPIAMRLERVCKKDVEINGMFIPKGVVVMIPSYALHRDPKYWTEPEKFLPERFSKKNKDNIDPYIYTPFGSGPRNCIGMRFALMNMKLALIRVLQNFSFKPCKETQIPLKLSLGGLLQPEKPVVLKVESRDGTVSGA

[22] = target: Cytochrome P450 2C9 (Homo sapiens, UniProt P11712); assay: Inhibition of CYP2C9 (unknown origin); assay type: ADME
Sequence of Cytochrome P450 2C9 (P11712 whole entry): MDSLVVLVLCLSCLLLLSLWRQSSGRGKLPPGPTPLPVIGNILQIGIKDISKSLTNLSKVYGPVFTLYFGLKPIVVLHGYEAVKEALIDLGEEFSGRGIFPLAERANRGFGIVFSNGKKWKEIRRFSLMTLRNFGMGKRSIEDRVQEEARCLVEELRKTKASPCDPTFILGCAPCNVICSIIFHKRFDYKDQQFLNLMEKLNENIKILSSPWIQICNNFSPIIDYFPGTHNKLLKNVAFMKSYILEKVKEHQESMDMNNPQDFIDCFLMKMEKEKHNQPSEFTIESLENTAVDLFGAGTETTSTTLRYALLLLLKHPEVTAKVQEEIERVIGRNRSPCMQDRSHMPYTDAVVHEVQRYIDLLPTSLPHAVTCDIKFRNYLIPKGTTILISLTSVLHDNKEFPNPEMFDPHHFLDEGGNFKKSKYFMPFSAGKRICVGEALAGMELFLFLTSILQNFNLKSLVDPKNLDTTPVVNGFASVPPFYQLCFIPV

[23] = target: Prostaglandin E2 receptor EP4 subtype (Homo sapiens, UniProt P35408); assay: Inhibition of PGE2 binding to human EP4 receptor
Sequence of Prostaglandin E2 receptor EP4 subtype (P35408 whole entry): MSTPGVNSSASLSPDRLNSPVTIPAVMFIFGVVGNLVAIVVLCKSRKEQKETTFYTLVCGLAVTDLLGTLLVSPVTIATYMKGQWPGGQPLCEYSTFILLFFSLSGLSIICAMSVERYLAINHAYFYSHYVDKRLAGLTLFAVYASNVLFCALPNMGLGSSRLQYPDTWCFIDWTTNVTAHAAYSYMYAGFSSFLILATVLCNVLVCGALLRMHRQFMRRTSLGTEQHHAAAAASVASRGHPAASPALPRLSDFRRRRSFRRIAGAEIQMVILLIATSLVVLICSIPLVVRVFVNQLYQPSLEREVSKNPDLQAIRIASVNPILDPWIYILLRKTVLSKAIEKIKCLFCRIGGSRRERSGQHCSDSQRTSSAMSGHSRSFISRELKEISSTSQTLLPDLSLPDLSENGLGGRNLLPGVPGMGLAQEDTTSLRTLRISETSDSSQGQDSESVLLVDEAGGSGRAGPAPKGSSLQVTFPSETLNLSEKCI

[24] = target: T1, Prostaglandin E2 receptor EP3 subtype (Homo sapiens, UniProt P43115); assay: Antagonist activity at human EP3 receptor assessed as inhibition of PGE2-induced Ca2+ mobilization by FLIPR assay; assay type: functional
T1 sequence (P43115 whole entry): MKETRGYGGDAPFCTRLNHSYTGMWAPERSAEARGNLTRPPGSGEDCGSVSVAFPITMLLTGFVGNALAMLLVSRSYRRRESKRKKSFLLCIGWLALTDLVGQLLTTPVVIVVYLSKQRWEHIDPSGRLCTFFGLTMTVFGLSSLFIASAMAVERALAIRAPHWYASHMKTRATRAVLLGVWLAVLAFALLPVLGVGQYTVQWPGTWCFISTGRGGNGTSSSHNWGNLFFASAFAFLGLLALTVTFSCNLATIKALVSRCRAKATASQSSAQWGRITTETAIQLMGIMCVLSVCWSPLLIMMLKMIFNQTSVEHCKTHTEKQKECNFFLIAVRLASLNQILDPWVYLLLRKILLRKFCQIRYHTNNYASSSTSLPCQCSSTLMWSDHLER
In short: (§6)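 Antagonism measured as inhibition of agonist-induced Ca2+ mobilization by FLIPR: PGE2 as agonist for human EP1 and EP3, U46619 as agonist for human TP. Values are IC50.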

[25] = target: T2, Prostaglandin E2 receptor EP1 subtype (Homo sapiens, UniProt P34995); assay: Antagonist activity at human EP1 receptor assessed as inhibition of PGE2-induced Ca2+ mobilization by FLIPR assay; assay type: functional; in short: as §6
T2 sequence (P34995 whole entry): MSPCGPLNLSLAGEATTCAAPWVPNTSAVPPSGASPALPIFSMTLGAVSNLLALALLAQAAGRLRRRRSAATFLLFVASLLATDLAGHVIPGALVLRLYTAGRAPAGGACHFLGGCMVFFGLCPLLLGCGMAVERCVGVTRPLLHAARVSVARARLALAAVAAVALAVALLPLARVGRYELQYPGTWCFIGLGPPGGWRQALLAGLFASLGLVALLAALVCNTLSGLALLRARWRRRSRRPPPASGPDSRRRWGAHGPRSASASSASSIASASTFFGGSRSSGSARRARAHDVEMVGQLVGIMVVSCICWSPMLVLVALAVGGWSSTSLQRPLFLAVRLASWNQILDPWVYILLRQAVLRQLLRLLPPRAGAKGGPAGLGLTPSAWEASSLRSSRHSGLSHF

[26] = target: T3, Prostaglandin D2 receptor (Homo sapiens, UniProt Q13258); assay: Inhibition of PGD2 binding to human DP1 receptor
T3 sequence (Q13258 whole entry): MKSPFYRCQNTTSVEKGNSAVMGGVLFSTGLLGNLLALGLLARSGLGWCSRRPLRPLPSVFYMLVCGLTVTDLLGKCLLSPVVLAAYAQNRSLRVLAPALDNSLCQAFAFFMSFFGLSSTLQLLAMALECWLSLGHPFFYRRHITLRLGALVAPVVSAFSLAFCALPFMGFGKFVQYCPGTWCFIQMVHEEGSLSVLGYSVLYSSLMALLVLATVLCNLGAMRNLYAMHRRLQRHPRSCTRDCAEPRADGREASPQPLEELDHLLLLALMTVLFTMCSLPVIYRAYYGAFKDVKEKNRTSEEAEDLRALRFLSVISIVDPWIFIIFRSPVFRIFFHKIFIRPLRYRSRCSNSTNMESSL

[27] = target: T4, Prostaglandin D2 receptor 2 (Homo sapiens, UniProt Q9Y5Y4); assay: Displacement of [3H]PGD2 from human CRTh2 receptor
T4 sequence (Q9Y5Y4 whole entry): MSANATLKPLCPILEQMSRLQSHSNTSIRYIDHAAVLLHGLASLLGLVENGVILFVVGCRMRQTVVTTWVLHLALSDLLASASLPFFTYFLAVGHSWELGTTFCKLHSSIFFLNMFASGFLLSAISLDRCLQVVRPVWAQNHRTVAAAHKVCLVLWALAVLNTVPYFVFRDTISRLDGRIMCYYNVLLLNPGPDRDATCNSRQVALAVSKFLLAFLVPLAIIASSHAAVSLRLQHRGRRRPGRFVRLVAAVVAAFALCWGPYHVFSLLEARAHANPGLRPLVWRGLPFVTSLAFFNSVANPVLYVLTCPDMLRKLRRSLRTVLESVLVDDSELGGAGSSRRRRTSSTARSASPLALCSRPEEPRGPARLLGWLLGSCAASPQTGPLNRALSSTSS
In short: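 Human CRTh2 binding assay run in assay buffer. IC50 reported as the mean of at least three experiments.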

[28] = target: T4, Prostaglandin D2 receptor 2; assay: Displacement of [3H]PGD2 from human CRTh2 receptor in presence of human serum albumin
In short: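 Human CRTh2 binding assay run with 0.5% human serum albumin added to the assay buffer to mimic binding to blood proteins. IC50 is reported as the mean of at least three experiments.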

[29] = target: Prostaglandin E2 receptor EP2 subtype (Homo sapiens, UniProt P43116); assay: Inhibition of PGE2 binding to human EP2 receptor
Sequence of Prostaglandin E2 receptor EP2 subtype (P43116 whole entry): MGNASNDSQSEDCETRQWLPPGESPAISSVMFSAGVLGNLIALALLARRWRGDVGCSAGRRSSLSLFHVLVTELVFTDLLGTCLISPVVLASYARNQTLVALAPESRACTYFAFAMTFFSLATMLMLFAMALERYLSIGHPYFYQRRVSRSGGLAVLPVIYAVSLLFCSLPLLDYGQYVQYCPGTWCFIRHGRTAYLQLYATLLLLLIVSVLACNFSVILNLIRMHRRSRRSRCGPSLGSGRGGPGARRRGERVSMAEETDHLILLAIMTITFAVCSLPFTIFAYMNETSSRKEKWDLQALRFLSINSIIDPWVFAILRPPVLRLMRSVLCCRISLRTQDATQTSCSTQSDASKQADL

[30] = target: T5, Thromboxane A2 receptor (Homo sapiens, UniProt P21731); assay: Antagonist activity at human TP2 receptor assessed as inhibition of U46619-induced Ca2+ mobilization by FLIPR assay; assay type: functional; in short: as §6
T5 sequence (P21731 whole entry): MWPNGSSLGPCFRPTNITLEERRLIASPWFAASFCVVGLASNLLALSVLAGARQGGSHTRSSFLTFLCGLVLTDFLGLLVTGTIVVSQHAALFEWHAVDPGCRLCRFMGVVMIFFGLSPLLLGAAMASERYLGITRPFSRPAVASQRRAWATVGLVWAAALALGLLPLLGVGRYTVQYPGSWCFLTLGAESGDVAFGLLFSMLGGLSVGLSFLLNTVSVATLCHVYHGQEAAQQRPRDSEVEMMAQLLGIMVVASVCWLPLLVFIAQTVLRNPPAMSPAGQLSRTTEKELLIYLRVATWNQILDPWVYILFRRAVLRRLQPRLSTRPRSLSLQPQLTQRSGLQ

bioavailability [1]: 18%
Vd [2]: 0.7 L/kg
half-life [3]: 1 h
clearance [4]: 14 mL/min/kg
Cmax [5]: 213 ng/mL
AUC(0-t) [6]: 2200 ng·h/mL
remaining at 4 h [7]: 68%
remaining at 1 h [8]: 93%
solubility [9]: 7 µg/mL (≈ 18.2 µM)
solubility [10]: 670 µg/mL (≈ 1740 µM)
solubility [11]: 17 µg/mL (≈ 44.1 µM)
logD [12]: -0.4
hepatocyte CLint [13]: 11 µL/min/1e6 cells
microsomal CLint [14]: 32 µL/min/mg
remaining at 4 h [15]: 95%
microsomal CLint [16]: 6 µL/min/mg
half-life [17]: > 4 h
half-life [18]: > 4 h
remaining at 4 h [19]: 90%
IC50 [20]: > 10 µM
IC50 [21]: > 10 µM
IC50 [22]: > 10 µM
IC50 [23]: > 10 µM
IC50 [24]: > 10 µM
IC50 [25]: > 10 µM
IC50 [26]: 8.2 µM
IC50 [27]: 0.014 µM
IC50 [28]: 0.01 µM
IC50 [29]: > 10 µM
IC50 [30]: > 25 µM
Compound: N#C/C(=C\c1cn(CC(=O)O)c2ccccc12)C(=O)N1CCCc2ccccc21
